Screening data from PubChem.
In the library only some 5.8% were active in any assay of this set; here they are far more common.
FAK blocker: FAK kinase inhibitors, primary screen, biochemical; AID 727, 2007; inhibition, %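 (tested at 7 µM)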; biochemical FAK kinase activity assay; 0.84% of 97,000 active; Focal adhesion kinase 1 (Homo sapiens), Q05397; in the data active = inhibition above about 19%;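 also: 0% = DMSO and 100% = reference compound high control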
Cav32 inh: Cav3.2 calcium influx blockers – cell-based, Fluo-4 calcium fluorescence, FDSS, MLSMR library, primary screen; Voltage-dependent T-type calcium channel subunit alpha-1H (Homo sapiens), O95180; Cav3.2-expressing cells; stronger effect = lower value; B-score at 10 µM; 4% of 100,000 active; AID 449739, 2010;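 active = single-dose well whose peak fluorescence ratio is a statistical outlier from its plate by either plate-standardised score or position-corrected B-score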
PLK1 PBD inh: Plk1 polo box domain binding inhibitors, primary screen, biochemical, fluorescence polarization. AID 693, 2007. 0.13% of 97,000 active. Plk1 PBD phosphopeptide binding. inhibition, %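 (tested at about 20 µM)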. Serine/threonine-protein kinase PLK1 (Homo sapiens), P53350; in the data active = inhibition above about 34%, passing the limit was not always enough
PLK1 inh: human PLK1 kinase inhibitors, primary screen, biochemical, TR-FRET. Serine/threonine-protein kinase PLK1 (Homo sapiens), P53350. inhibition, % at 10 µM. AID 619, 2007. 0.53% of 97,000 active. recombinant PLK1 kinase, TR-FRET peptide phosphorylation;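 active = inhibition of 50% or more in the single-concentration screen; inactive = inhibition below 50%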;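 also: 0% = DMSO max control and 100% = H-89 dihydrochloride min control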
HIV Rev-RRE inh: HIV-1 Rev-RRE binding inhibitors, primary screen, biochemical, FRET, protein-RNA interaction; P05866; Rev peptide-RRE RNA binding; inhibition, % at 8 µM; 0.79% of 97,000 active;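 active = inhibition above the screen-wide mean plus 3 SD, cut at about 35% in these data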;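 also: 0% = median DMSO wells and 100% = median Neomycin B control wells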
Target sequence (P05866 whole entry, looked up): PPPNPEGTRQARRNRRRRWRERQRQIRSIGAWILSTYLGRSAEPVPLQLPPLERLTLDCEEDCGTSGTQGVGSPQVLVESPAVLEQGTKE
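Assay system: labelled RRE RNA duplex and labelled Rev peptide / Medium: HEPES pH 7.5 salt buffer with EDTA / Reagent: labelled Rev peptide / Schedule: 5 + 15 min at 25 °C / Signal: FRET, excitation 480 nm, emission 540 nm donor and 671 nm acceptor / Benchmarks: DMSO and neomycin B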
PTK2B oligo ant: antagonists of Pyk2 self-association, primary screen, Q293 cells, FERM NanoBiT luminescence, HTS | stronger effect = lower value | z-score (the deposit names both 25 µM and 10 µM) | 0.83% of 99,000 active;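 active = Z-score of -3 or lower, scaled per plate to the spread of control and sample wells; inactive = z-score above -3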;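 also: negative z-score means lost luminescence so less FERM oligomerization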
Starred values were filed as active, the others as inactive; [ ] = remark or other dose.

For O=C(NCC(c1cccnc1)N1CCN(c2ccccc2F)CC1)OCc1ccccc1 (stereo unspecified) the results were FAK blocker -2.3, Cav32 inh -3.21, PLK1 PBD inh -18.2, PLK1 inh -2.2, HIV Rev-RRE inh -0.7 and PTK2B oligo ant -3.15*.
For Cc1nn(C)cc1C(C(=O)NC1CCCCC1)N(C(=O)Cc1cccs1)c1ccc(C(C)C)cc1 (stereo unspecified) the results were FAK blocker 3.4, Cav32 inh -5.26*, PLK1 PBD inh -27.8, PLK1 inh -7.8, HIV Rev-RRE inh 2.0 and PTK2B oligo ant -0.7.
`O=C(Nc1cccc(S(=O)(=O)C(F)F)c1)c1ccc(Cl)c(S(=O)(=O)N2CCOCC2)c1` gave Cav32 inh -0.579 and PTK2B oligo ant -3.01*.
For CC(C)(C(=O)c1ccccc1)/[N+]([O-])=C/c1ccccc1F the results were FAK blocker -2.5, Cav32 inh 0.617, PLK1 PBD inh -12.5, PLK1 inh -4.6, HIV Rev-RRE inh 3.7 and PTK2B oligo ant 1.08.
For COc1ccc([C@H]2/C=C\CN(S(=O)(=O)c3ccc4ccccc4c3)[C@@H](C)C(=O)N2Cc2ccc(F)cc2)cc1 the results were Cav32 inh -2.07.
Screening Cc1ccc(NC(=O)CSCC(N)=O)cc1C returned FAK blocker -1.0, Cav32 inh 0.581, PLK1 PBD inh -8.8, PLK1 inh -10.5, HIV Rev-RRE inh 6.1 and PTK2B oligo ant 0.72.
For CCC(C)[C@@H](C(=O)Nc1ccc(OC)c(OC)c1)N1Cc2ccccc2C1=O (stereo partly specified) the results were FAK blocker -2.5, Cav32 inh -0.328, PLK1 PBD inh -2.4, PLK1 inh -9.5 and HIV Rev-RRE inh 9.6.
`O=C(NCC(=O)N1CCCCC1)c1ccc(Cl)cc1Cl` gave FAK blocker -1.9, Cav32 inh 0.612, PLK1 PBD inh 22.6, PLK1 inh -7.4, HIV Rev-RRE inh 3.2 and PTK2B oligo ant 1.48.
`CS(=O)(=O)N(CC(=O)NCCSCc1c(F)cccc1Cl)c1ccc2c(c1)OCO2` gave FAK blocker -7.1, Cav32 inh -6.51*, PLK1 PBD inh -9.9, PLK1 inh -11.1, HIV Rev-RRE inh -1.0 and PTK2B oligo ant 0.95.
Screening CN(C(=O)c1ccc2c(=O)n3c(nc2c1)CCCCC3)c1ccccc1 returned FAK blocker 4.1, Cav32 inh 0.576, PLK1 PBD inh 2.8, PLK1 inh -6.2, HIV Rev-RRE inh -0.8 and PTK2B oligo ant 0.19.
`COc1cccc(NC(=O)CCc2nc(-c3ccccc3F)no2)c1` gave FAK blocker -1.3, Cav32 inh -0.221, PLK1 PBD inh -12.1, PLK1 inh -2.9, HIV Rev-RRE inh 4.5 and PTK2B oligo ant 1.26.
CCN(Cc1ccccc1)C(c1cc2ccc(C)cc2[nH]c1=O)c1nnnn1CCOC (stereo unspecified) was read as FAK blocker -0.4, Cav32 inh -3.18, PLK1 PBD inh -27.0, PLK1 inh -11.4, HIV Rev-RRE inh 11.2 and PTK2B oligo ant 1.32.
For O=C(O)CNC(=O)c1ccc(S(=O)(=O)N2CCOCC2)cc1 the results were FAK blocker -0.3, Cav32 inh -0.0758, PLK1 PBD inh -0.4, PLK1 inh -2.5, HIV Rev-RRE inh 12.5 and PTK2B oligo ant 0.81.
For CC(=O)Nc1sc2c(c1C(c1ccccc1)N1CCOCC1)CCCC2 (stereo unspecified) the results were FAK blocker -0.8, Cav32 inh -6.26*, PLK1 PBD inh -2.4, PLK1 inh -30.4, HIV Rev-RRE inh 3.3 and PTK2B oligo ant -0.39.
Screening COc1ccc(Cl)cc1S(=O)(=O)N1CCN(c2ccc(F)cc2)CC1 returned FAK blocker 7.6, Cav32 inh -3.66*, PLK1 PBD inh 1.4, PLK1 inh -8.1, HIV Rev-RRE inh 17.3 and PTK2B oligo ant -2.38.
Screening CC(=O)Nc1sc2c(c1C(c1ccc(F)cc1)N1CCOCC1)CCCC2 (stereo unspecified) returned FAK blocker -1.6, Cav32 inh -7.15*, PLK1 PBD inh -6.3, PLK1 inh -9.0, HIV Rev-RRE inh 4.9 and PTK2B oligo ant -1.87.
O/C(=C\Sc1nnc(Cc2ccccc2)o1)c1ccc(F)cc1 was read as FAK blocker 0.7, Cav32 inh -0.0429, PLK1 PBD inh -7.1, PLK1 inh -13.8, HIV Rev-RRE inh 9.1 and PTK2B oligo ant 0.15.
For Cc1ccc(N(C(=O)Cn2nnc3ccccc32)C(C(=O)NCc2ccco2)c2ccc(C)o2)cc1 (stereo unspecified) the results were Cav32 inh -4.3* and PTK2B oligo ant -0.71.
Screening CC(C)c1ccc(NC(=O)C2C3C=CC4(CN(CCCN5CCOCC5)C(=O)C24)O3)cc1 (stereo unspecified) returned FAK blocker 1.6, Cav32 inh -3.18, PLK1 PBD inh 12.4, PLK1 inh -8.0, HIV Rev-RRE inh -1.8 and PTK2B oligo ant -0.51.
CCCCC(CC)C(=O)NCCCN1CCN(CCCNC(=O)C(CC)CCCC)CC1 (stereo unspecified) was read as Cav32 inh -7.29* and PTK2B oligo ant 0.61.
Screening CC(CC(=O)Nc1nc2ccccc2[nH]1)c1ccccc1 (stereo unspecified) returned FAK blocker 3.3, Cav32 inh -5.67*, PLK1 PBD inh 8.8, PLK1 inh -12.1, HIV Rev-RRE inh 4.3 and PTK2B oligo ant -0.94.
For N=c1c2c(-c3ccccc3)c(-c3ccccc3)n(Cc3ccco3)c2ncn1Cc1ccccc1 the results were FAK blocker 7.9, Cav32 inh -11.7*, PLK1 PBD inh -10.3, PLK1 inh -8.6, HIV Rev-RRE inh 19.8 and PTK2B oligo ant -0.17.
CCOC(=O)CN1C(=O)C(O)(CC(=O)c2ccc3c(c2)CCCC3)c2ccccc21 (stereo unspecified) was read as FAK blocker 1.1, Cav32 inh -7.26*, PLK1 PBD inh -4.7, PLK1 inh -4.0, HIV Rev-RRE inh -0.8 and PTK2B oligo ant 0.43.
`CCc1ccc2nc(SCC(=O)N3CC(=O)Nc4ccccc43)c(C#N)cc2c1` gave FAK blocker 0.3, Cav32 inh 0.219, PLK1 PBD inh -10.9, PLK1 inh -11.3, HIV Rev-RRE inh 33.0 and PTK2B oligo ant -3.37*.
For OC(CNCC(c1ccco1)N1CCCCC1)c1ccccc1 (stereo unspecified) the results were FAK blocker 0.7, PLK1 PBD inh 19.6, PLK1 inh -6.7, HIV Rev-RRE inh 0.9 and PTK2B oligo ant 0.5.
`CC(C)Cn1cnc2c(c(-c3ccccc3)c(-c3ccccc3)n2Cc2ccco2)c1=N` gave FAK blocker 1.7, Cav32 inh -8.35*, PLK1 PBD inh -21.3, PLK1 inh -1.8, HIV Rev-RRE inh 15.5 and PTK2B oligo ant 0.97.
